Most compounds without a hit are left out; they make up all but 3.8% or so of the library.
CHO parental Ca – ATP-evoked calcium signal inhibitors, parental CHO, primary screen, counter-screen for OX1R antagonist project, cell-based, fluorescence, Fluo-8 calcium dye | parental CHO-K1, ATP-induced calcium, Fluo-8 fluorescence | 330,000 compounds, 0.63% hits | AID 463079, 2010 | inhibition, % at 5.6 µM;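 active = inhibition above that plate's mean sample inhibition plus 3 SD, cut at about 26% in these data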;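 also: 0% = ATP-challenged DMSO wells and 100% = DMSO wells without ATP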
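Test system: parental CHO cells; detection: calcium-sensitive Fluo-8 fluorescence; evaluation: percent inhibition of calcium signal; also added: ATP as calcium-mobilizing challenge; repeats: one well per compound; control set: ATP-challenged DMSO wells low, unchallenged DMSO wells high; compound: single nominal dose of 5.6 µM per compound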
GPR7 antagonist – GPR7 receptor antagonists, primary screen, cell-based, fluorescence, single concentration; Neuropeptides B/W receptor type 1 (Homo sapiens), P48145; GPR7-expressing cells, fluorescence antagonist assay; inhibition, % at 4.4 µM; 290,000 compounds, 1.1% hits; AID 1861, 2009; in the data active = inhibition above about 16%, passing the limit was not always enough;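 also: cells stimulated with the agonist NPW; 0% = agonist with vehicle and 100% = vehicle without agonist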
OX1R antag-1 – OX1R (HCRTR1) antagonists, primary screen, fluorescence, CHO/OX1R cells, Fluo-8 calcium, orexin A. Fluo-8 calcium fluorescence. 330,000 compounds, 0.43% hits. Orexin/Hypocretin receptor type 1 (Homo sapiens), O43613. inhibition, % at 5 µM;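 active = inhibition above its plate's threshold, mean inhibition of all tested compounds on the plate plus 3 SD, cut at about 37% in these data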;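 also: 0% = orexin A challenge wells and 100% = SB-334867-A antagonist wells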
Target sequence (O43613 whole entry, looked up): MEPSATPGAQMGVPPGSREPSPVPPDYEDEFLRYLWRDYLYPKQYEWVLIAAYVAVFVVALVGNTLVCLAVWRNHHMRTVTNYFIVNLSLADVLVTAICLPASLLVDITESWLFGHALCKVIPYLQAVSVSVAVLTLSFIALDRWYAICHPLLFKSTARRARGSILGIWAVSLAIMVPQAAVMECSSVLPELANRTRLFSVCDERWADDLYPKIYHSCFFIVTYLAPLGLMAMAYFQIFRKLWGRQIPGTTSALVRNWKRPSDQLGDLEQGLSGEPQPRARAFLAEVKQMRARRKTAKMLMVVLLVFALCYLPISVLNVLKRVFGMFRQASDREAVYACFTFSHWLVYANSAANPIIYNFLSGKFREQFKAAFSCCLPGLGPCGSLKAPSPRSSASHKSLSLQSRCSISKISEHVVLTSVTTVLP
MPTP block – mitochondrial permeability transition pore inhibitors, primary screen, biochemical, isolated mouse mitochondria, absorbance; inhibition, % at 10 µM; Ca2+ swelling absorbance, 30 min; 360,000 compounds, 1.4% hits;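 active = inhibition of 50% or more, scaled per plate between neutral and stimulator controls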;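 also: 0% = DMSO wells given calcium and 100% = 1 mM EGTA wells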
OX1R antag-2 – antagonists of human orexin 1 receptor (OX1R); Orexin/Hypocretin receptor type 1 (Homo sapiens), O43613; OX1R-expressing cells, FRET antagonist read-out; AID 485270, 2010; inhibition, % at 6.6 µM; 330,000 compounds, 1.8% hits; in the data active = inhibition mostly above about 38%, no sharp cut-off; inactive = mostly below about 40%;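 also: 0% = agonist challenge alone and 100% = reference antagonist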
* = called active by the depositor; . = no result shown.

SMILES	CHO parental Ca	GPR7 antagonist	OX1R antag-1	MPTP block	OX1R antag-2
CCN(CC)c1ccc2c(Cl)c(Br)c(=O)oc2c1	80.8*	41.0*	89.9*	2.6	8.6
C/C(=N\Nc1ccc([N+](=O)[O-])cc1[N+](=O)[O-])C(C)(C)C(C(=O)O)C(=O)O	-7.1	-7.5	-10.2	2.2	73.0*
CCOC(=O)N1CCN(S(=O)(=O)c2cc(OCC(=O)NC3CCCCC3)c(C)cc2Cl)CC1	-15.6	0.8	-29.5	26.2	-1.2
CC(=O)NCCNc1ccc([N+](=O)[O-])cc1C#N	6.1	-9.1	4.7	-1.4	67.1*
Cc1cc(NC(=O)CSc2nnc(-c3c[nH]c4ccccc34)n2C)no1	-3.2	-14.5	-9.7	-0.4	8.6
COC(=O)Cn1c(O)c(N=NC(=O)CNC(=O)c2ccncc2)c2ccccc21	-10.6	-0.7	-11.5	1.4	70.2*
CCOC(=O)c1cnc(-c2ccccc2)nc1Oc1ccc(Cl)c(Cl)c1	-3.7	18.5*	-7.3	0.4	6.5
CC(=O)c1ccc(NC(=O)CN2C(=O)COc3ccc(S(=O)(=O)N4CCCC4)cc32)cc1	-9.7	-3.8	2.1	-2.2	5.0
Cn1cccc1/C=N/NC(=O)c1sc2ccccc2c1Cl	-24.5	-13.4	4.8	0.2	73.7*
CCc1ccccc1NC(=O)Nc1ccc(F)cc1	-3.7	4.5	-10.8	39.4	6.2
N#Cc1nc(COc2ccccc2)oc1NCCN1CCOCC1	-7.9	4.2	-8.4	-1.9	18.1
O=c1[nH]c(/C=C\c2ccc(O)cc2)nc(O)c1[N+](=O)[O-]	6.5	-10.4	-12.4	-1.1	46.9*
Cc1ccc(S(=O)(=O)NCCOc2nc(N(C)C)nc(N3CCOCC3)n2)cc1	-22.6	-8.8	-0.6	-1.6	48.1*
CCC1CCCCN1S(=O)(=O)c1ccc(S(=O)(=O)N(Cc2cccs2)C2CC2)cc1 (stereo not given)	24.6	8.2	54.3*	2.9	28.7
Cc1cnc(-c2nc3ccccc3n2C(C)C(=O)Nc2c(C)cccc2C)cn1 (stereo not given)	.	.	.	2.1	.
Cc1cc(C)cc(NC(=S)/C(=C(\[O-])c2ccc(Cl)cc2Cl)[n+]2ccccc2)c1	-12.4	16.1*	-26.6	-0.3	6.2
COc1ccc(F)cc1C(=O)C1CCCN(Cc2cccn2-c2ccccn2)C1 (stereo not given)	-26.7	19.1*	-18.4	-0.2	8.0
CCOC(=O)c1cn(CC)c2cc(Cl)c([N+](=O)[O-])cc2c1=O	-1.9	-11.0	-10.0	1.9	54.8*
CCc1nnc(N/N=C/c2c(C)[nH]c3ccccc23)n1N	12.1	-9.7	3.2	0.5	67.8*
Cc1ccc(NNC(=O)c2ccno2)cc1Cl	-6.7	-9.4	-12.8	2.2	10.7
CC1=NNC(=O)/C1=C\c1cn(-c2ccccc2)nc1-c1ccc(F)cc1	.	2.4	.	-5.1	.
COc1ccc(CCn2c(=N)c(C(=O)NCc3ccco3)cc3c(=O)n4ccccc4nc32)cc1	2.1	-1.5	-8.2	4.5	46.6*
CC(=O)n1c2ccccc2c2nc3ccccc3nc21	-3.6	-5.7	-27.7	-0.4	5.4
COc1ccc(OC)c(NC(=O)c2cccc(NC(=O)c3ccccc3)c2)c1	-14.5	-1.3	-13.9	1.1	54.2*
NS(=O)(=O)c1ccc(Sc2ccccn2)c([N+](=O)[O-])c1	-5.5	-7.5	-7.9	2.0	20.8
SMILES	CHO parental Ca	GPR7 antagonist	OX1R antag-1	MPTP block	OX1R antag-2
COc1ccc(CC(=O)Nc2ccc(C(C)=O)cc2)cc1	-4.2	25.1*	-72.4	-2.3	20.7
Cc1ccc(S(=O)(=O)N/N=C2/CCCCC2C2CCCCC2)cc1[N+](=O)[O-] (stereo not given)	-6.7	-9.9	-15.4	6.3	12.8
O=[N+]([O-])c1ccc(C2=CSC3=NCCN23)cc1	6.3	.	-0.5	2.1	46.9*
CC(C)C(NC(=O)OCc1ccccc1)C(=O)NCC(=O)OC(C)(C)C (stereo not given)	-18.7	-13.7	-11.8	-0.7	6.7
COCCCN1C(=O)C(CC(=O)NC2CCCCC2)CC(C(=O)N2CCCCCC2)=C1C (stereo not given)	.	.	.	1.4	.
COc1cc(/C=C/C(=O)NC(=O)c2ccccc2O)ccc1O	-15.0	-25.1	-16.0	1.6	67.1*
N#Cc1c(N2CCCC2)ccc(Br)c1Cl	-3.3	17.3*	-20.3	-0.7	21.3
O=c1cc(-c2ccccc2Cl)oc2c(NS(=O)(=O)c3cccs3)ccc(O)c12	-10.8	.	16.2	1.2	73.2*
COc1cc(C(=O)Nc2scc(-c3ccc(Br)cc3)c2C(=O)O)cc(OC)c1OC	-8.7	-12.3	-3.8	1.9	54.2*
FC(F)Oc1ccc(NC(=S)NC2CCCCCCC2)cc1	37.2*	-1.5	23.6	34.0	29.1
O=C(O)c1cc(O)c2c(c1)[C@H]([C@H]1c3cc(C(=O)O)cc(O)c3C(=O)c3c(O[C@@H]4O[C@H](CO)[C@@H](O)[C@H](O)[C@H]4O)cccc31)c1cccc(OC3O[C@H](CO)[C@@H](O)[C@H](O)[C@H]3O)c1C2=O (stereo not given in full)	2.4	.	13.7	-3.4	43.3
CC(=O)c1cccc(S(=O)(=O)N2CCCC(c3nc4c(nnn4Cc4ccccc4Cl)c(=O)[nH]3)C2)c1 (stereo not given)	.	-13.1	.	-0.7	.
CCC(=O)N1CCc2cc(S(=O)(=O)NCCCOC)ccc21	-1.1	-12.9	3.0	-0.4	15.6
CC(=O)N(CN1C(=O)c2ccc([N+](=O)[O-])cc2C1=O)c1cccc(C(=O)O)c1	12.7	-7.3	1.3	1.8	52.2*
N#CC(C#N)=C1C=CC=CN1/C(=C\c1ccco1)C(=O)c1ccc(Cl)cc1	89.7*	9.8	62.5*	-1.9	88.1*
O=C(Nc1nc2ccccc2n1CCN1CCOCC1)c1ccc(COc2ccccc2Br)o1	-21.9	0.7	-27.4	3.1	20.6
COc1ccc(CNC(=O)Nc2nc(C(N)CCc3ccccc3)cs2)cc1 (stereo not given)	.	.	.	3.6	.
CCCCOc1ccc(C2/C(=C(\O)c3ccc4c(c3)OCCO4)C(=O)C(=O)N2CCCN2CCOCC2)cc1 (stereo not given)	-12.6	3.5	-19.7	-1.3	6.5
O=C(Nc1ccc2nc(-c3cccs3)c(-c3cccs3)nc2c1)NC1CC1	4.3	4.2	-7.4	21.7	57.9*
N#CC(C#N)=C1C=CC=CN1/C(=C\c1ccco1)C(=O)c1ccc(-c2ccccc2)cc1	19.8	15.9	7.3	-1.9	13.8
O=C(CNS(=O)(=O)c1ccccc1)OCC(=O)c1ccc(Br)cc1	3.7	-8.9	6.6	0.7	10.3
Clc1ccc(CON/C=N/c2ncnc3sccc23)c(Cl)c1	23.3	-13.2	-9.3	34.0	45.4*
CCNS(=O)(=O)c1ccc(CCC(=O)O)cc1	1.9	-17.6	5.3	0.1	8.4
CC(NS(=O)(=O)OCC(Cl)(Cl)Cl)c1ccc(C(C)(C)C)cc1 (stereo not given)	64.1*	-9.3	42.2	42.9	49.8

Screening data deposited in PubChem BioAssay by several laboratories.
